The test system of one test is Pneumocystis carinii. In words: Antipneumocystis activity against Pneumocystis carinii assessed as reduction of ATP level after 72 hrs by bioluminescent assay. The test is classed as functional, organism-based. In short, it runs like this:
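P. carinii from corticosteroid-immunosuppressed male CD rat lungs (methylprednisolone 20 mg/kg weekly, inoculated intratracheally or intranasally), cryopreserved, thawed at 37°C, 5 × 10^7 nuclei/ml in RPMI-1640 with 20% calf serum; 5% CO2, 37 °C. Screened at 100 µg/ml; titrated if ATP fell ≥50%. ATPlite luciferin-luciferase luminescence at 72 h; triplicate wells, 3 assays, two batches; IC50 by linear regression of % ATP decrease vs log concentration.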

The next test deals with A549. Kind of test: Cytotoxicity against human A549 cells. The test is classed as cell-based.
The nature of test [1]: Cytotoxicity against rat L2 cells. The class given is cell-based.

From ChEMBL document CHEMBL1932958, “Analogs of pentamidine as potential anti-Pneumocystis chemotherapeutics” (Eur J Med Chem, 2012) come the findings set out here.

SMILES strings stand for the structures.

As a reminder, the IC50 is the midpoint of a concentration-inhibition curve.

With `COc1cc(C(=N)N)cc(OC)c1OCCN(CCOc1c(OC)cc(C(=N)N)cc1OC)S(=O)(=O)c1ccccc1.Cl.Cl`, the values for the half-maximal inhibitory concentration (IC50) (in the test with Pneumocystis carinii; in the test on A549; in test [1]) were 4.4 µM, over 100 µg/mL and over 100 µg/mL, respectively.

For the compound `Cl.Cl.N=C(N)c1ccc(C(=O)NCCCCNC(=O)c2ccc(C(=N)N)cc2)cc1`, the IC50 with Pneumocystis carinii was 3.58 µM; with A549, over 100 µg/mL; in test [1], over 100 µg/mL.

`COc1cc(C(=N)N)cc(OC)c1OCCN(CCOc1c(OC)cc(C(=N)N)cc1OC)S(=O)(=O)c1ccc(N)cc1.Cl.Cl`: the IC50 in the test on Pneumocystis carinii is 4.16 µM; with A549 it was over 100 µg/mL; in test [1], over 100 µg/mL.

As to `Cl.Cl.N=C(N)c1ccc(OCCOCCOc2ccc(C(=N)N)cc2)cc1`, the values for the half-inhibitory concentration (IC50) (in the test on Pneumocystis carinii; in the test on A549; in test [1]) were 2.13 µM, over 100 µg/mL and over 100 µg/mL, respectively.

In the case of `Cl.Cl.N=C(N)c1ccc(OCCSCCOc2ccc(C(=N)N)cc2)cc1`, the IC50 in the test with Pneumocystis carinii is 1.18 µM; with A549, over 100 µg/mL; in test [1], over 100 µg/mL.

For the compound `CN(CCCCCN(C)c1ccc(C(=N)N)cc1)c1ccc(C(=N)N)cc1.Cl.Cl`, the IC50 in the test on Pneumocystis carinii is 1.99 µM; with A549 it was over 100 µg/mL; in test [1], 47.1 µg/mL.

Turning to `COc1cc(C(=N)N)ccc1OCCOCCOc1ccc(C(=N)N)cc1OC.Cl.Cl`, the half-inhibitory concentration (IC50) with Pneumocystis carinii is 4.21 µM; in the test with A549 it was over 100 µg/mL; in test [1] it was over 100 µg/mL.

In the case of `COc1cc(C(=N)N)cc(OC)c1OCCOCCOc1c(OC)cc(C(=N)N)cc1OC.Cl.Cl`, the IC50 in the test on Pneumocystis carinii was 13 µM; in the test on A549, over 100 µg/mL; in test [1], over 100 µg/mL.

Take `Cl.Cl.N=C(N)c1ccc(C(=O)NCCCNC(=O)c2ccc(C(=N)N)cc2)cc1`: the IC50 in the test on Pneumocystis carinii is 2.99 µM; in the test with A549 it was over 100 µg/mL; in test [1], over 100 µg/mL.

As to `COc1cc(C(=N)N)cc(OC)c1OCCCCCOc1c(OC)cc(C(=N)N)cc1OC.Cl.Cl`, the figures for the IC50 (with Pneumocystis carinii; in the test with A549; in test [1]) were 3 µM, over 100 µg/mL and 17.8 µg/mL, respectively.

For the compound `COc1cc(C(=N)N)ccc1OCCN(CCOc1ccc(C(=N)N)cc1OC)S(=O)(=O)c1ccccc1.Cl.Cl`, the concentration for half-maximal inhibition (IC50) in the test on Pneumocystis carinii is 2.66 µM; in the test on A549 it was over 100 µg/mL; in test [1], over 100 µg/mL.

Take `COc1cc(C(=N)N)cc(OC)c1OCCN(C)CCOc1c(OC)cc(C(=N)N)cc1OC.Cl.Cl`: the IC50 was 6.26 µM in the test on Pneumocystis carinii, over 100 µg/mL in the test with A549 and over 100 µg/mL in test [1].

Consider `Cl.Cl.N=C(N)c1ccc(C(=O)NCCCCCCNC(=O)c2ccc(C(=N)N)cc2)cc1`, for which the figures for the concentration for half-maximal inhibition (IC50) (in the test on Pneumocystis carinii; in the test with A549; in test [1]) were 9.15 µM, over 100 µg/mL and over 100 µg/mL, respectively.

Consider `COc1cc(C(=N)N)ccc1OCCN(C)CCOc1ccc(C(=N)N)cc1OC.Cl.Cl`, for which the figures for the IC50 (in the test with Pneumocystis carinii; in the test with A549; in test [1]) were 3.41 µM, over 100 µg/mL and over 100 µg/mL, respectively.

In the case of `COc1cc(C(=N)N)ccc1OCCN(CCOc1ccc(C(=N)N)cc1OC)S(=O)(=O)c1ccc(NC(C)=O)cc1.Cl.Cl`, the IC50 was 3.71 µM in the test with Pneumocystis carinii, over 100 µg/mL in the test with A549 and over 100 µg/mL in test [1].

In the case of `Cl.Cl.N=C(N)c1ccc(NCCOCCNc2ccc(C(=N)N)cc2)cc1`, the figures for the IC50 (in the test on Pneumocystis carinii; in the test with A549; in test [1]) were 1.11 µM, over 100 µg/mL and 36.9 µg/mL, respectively.

In the case of `CN(CCOc1ccc(C(=N)N)cc1)CCOc1ccc(C(=N)N)cc1.Cl.Cl`, the IC50 was 1.73 µM in the test on Pneumocystis carinii, over 100 µg/mL with A549 and over 100 µg/mL in test [1].

Take `Cl.Cl.N=C(N)c1ccc(OCCN(CCOc2ccc(C(=N)N)cc2)S(=O)(=O)c2ccccc2)cc1`: the IC50 in the test on Pneumocystis carinii was 1.33 µM; in the test with A549, over 100 µg/mL; in test [1] it was over 100 µg/mL.

Regarding `Cl.Cl.N=C(N)c1ccc(C(=O)NCCCCCNC(=O)c2ccc(C(=N)N)cc2)cc1`, the half-maximal inhibitory concentration (IC50) is 14.3 µM with Pneumocystis carinii, over 100 µg/mL in the test on A549 and over 100 µg/mL in test [1].
